Experimental data taken from ChEMBL document CHEMBL3259701, “Siderophore receptor-mediated uptake of lactivicin analogues in gram-negative bacteria” (J Med Chem, 2014).
≈ marks a conversion by molar mass, not a printed value.

Key:
Pseudomonas aeruginosa [1] = test: Antibacterial activity against Pseudomonas aeruginosa PAO1 harboring siderophore receptor piuA and fpvA double mutant in medium containing aztreonam and low-Fe by CLSI broth microdilution method; format: functional
Pseudomonas aeruginosa [2] = test: Ratio of MIC for Pseudomonas aeruginosa PAO1 harboring siderophore receptor piuA, pfeA and pirA mutant to MIC for wild type Pseudomonas aeruginosa PAO1 in medium containing low-Fe by CLSI broth microdilution method; format: functional
Outline: (§1)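 CLSI broth microdilution MICs in a modified Mueller-Hinton broth depleted of iron to mimic low in vivo iron. Tested against wild-type PAO1 and isogenic siderophore receptor knockout strains. Reported as the knockout-strain MIC divided by the PAO1 MIC in the same iron-depleted medium.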

Escherichia coli [3] = test: Antibacterial activity against Escherichia coli DH5alpha by CLSI broth microdilution method; format: functional; conditions: DH5[alpha]
Pseudomonas aeruginosa [4] = test: Ratio of MIC for Pseudomonas aeruginosa PAO1 harboring siderophore receptor fpvA mutant to MIC for wild type Pseudomonas aeruginosa PAO1 in medium containing low-Fe by CLSI broth microdilution method; format: functional
Outline: (§2)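 Ratio of strain MIC to PAO1 MIC. Both MICs were obtained by CLSI broth microdilution in iron-depleted modified Mueller Hinton broth. A shift greater than 4× versus the parent was read as the deleted receptor(s) taking part in uptake.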

Pseudomonas aeruginosa [5] = test: Ratio of MIC for Pseudomonas aeruginosa PAO1 harboring siderophore receptor fptA mutant to MIC for wild type Pseudomonas aeruginosa PAO1 in medium containing aztreonam and low-Fe by CLSI broth microdilution method; format: functional
Escherichia coli [6] = test: Antibacterial activity against Escherichia coli DH5alpha expressing beta-lactamase TEM-24 by CLSI broth microdilution method; format: functional; conditions: DH5[alpha]
Pseudomonas aeruginosa [7] = test: Antibacterial activity against Pseudomonas aeruginosa PAO1 harboring siderophore receptor piuA and pirA double mutant in medium containing low-Fe by CLSI broth microdilution method; format: functional
Outline: (§3)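 MIC by CLSI broth microdilution in a modified Mueller Hinton broth depleted of iron to mimic the low-iron in vivo environment. Tested against PAO1 and isogenic strains lacking one or more siderophore receptors.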

Pseudomonas aeruginosa [8] = test: Ratio of MIC for Pseudomonas aeruginosa PAO1 harboring siderophore receptor fptA mutant to MIC for wild type Pseudomonas aeruginosa PAO1 in Mueller-Hinton broth medium by CLSI broth microdilution method; format: functional
Outline: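 Receptor-deficient PAO1 strain MIC divided by parent PAO1 MIC. Both MICs were obtained by CLSI broth microdilution in standard Mueller Hinton broth. A shift greater than 4× was taken to indicate that the deleted receptor(s) take part in drug uptake.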

Pseudomonas aeruginosa [9] = test: Ratio of MIC for Pseudomonas aeruginosa PAO1 harboring siderophore receptor pirA mutant to MIC for wild type Pseudomonas aeruginosa PAO1 in medium containing aztreonam and low-Fe by CLSI broth microdilution method; format: functional
Klebsiella pneumoniae = test: Antibacterial activity against Klebsiella pneumoniae KP-3700 by CLSI broth microdilution method; format: functional
Pseudomonas aeruginosa [10] = test: Ratio of MIC for Pseudomonas aeruginosa PAO1 harboring siderophore receptor piuA and pirA double mutant to MIC for wild type Pseudomonas aeruginosa PAO1 in Mueller-Hinton broth medium by CLSI broth microdilution method; format: functional
Outline: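 Broth microdilution MIC per CLSI in standard Mueller-Hinton broth, run against wild-type P. aeruginosa PAO1 and isogenic PAO1 strains lacking one or more siderophore receptors. Value is the mutant-strain MIC divided by the PAO1 MIC.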

Pseudomonas aeruginosa [11] = test: Ratio of MIC for Pseudomonas aeruginosa PAO1 harboring siderophore receptor fpvA mutant in MHB medium to MIC for Pseudomonas aeruginosa PAO1 harboring siderophore receptor fpvA mutant in medium containing low-Fe by CLSI broth microdilution method; format: functional
Pseudomonas aeruginosa [12] = test: Antibacterial activity against Pseudomonas aeruginosa PAO1 harboring siderophore receptor piuA and pirA double mutant in Mueller-Hinton broth medium by CLSI broth microdilution method; format: functional
Outline: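 MIC by CLSI broth microdilution in standard Mueller Hinton broth. Tested against wild-type P. aeruginosa PAO1 and an isogenic panel lacking one or more siderophore receptors.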

Pseudomonas aeruginosa [13] = test: Antibacterial activity against Pseudomonas aeruginosa PAO1 harboring siderophore receptor piuA and pfeA double mutant in medium containing aztreonam and low-Fe by CLSI broth microdilution method; format: functional
Pseudomonas aeruginosa [14] = test: Ratio of MIC for Pseudomonas aeruginosa PAO1 harboring siderophore receptor piuA, pfeA and pirA mutant to MIC for wild type Pseudomonas aeruginosa PAO1 in medium containing aztreonam and low-Fe by CLSI broth microdilution method; format: functional
Escherichia coli [15] = test: Antibacterial activity against Escherichia coli DH5alpha expressing beta-lactamase CTX-M-15 by CLSI broth microdilution method; format: functional; conditions: DH5[alpha]
Escherichia coli [16] = test: Antibacterial activity against Escherichia coli DH5alpha expressing beta-lactamase SHV-5 by CLSI broth microdilution method; format: functional; conditions: DH5[alpha]
Pseudomonas aeruginosa [17] = test: Antibacterial activity against Pseudomonas aeruginosa PAO1 harboring siderophore receptor pirA and pfeA double mutant in medium containing aztreonam and low-Fe by CLSI broth microdilution method; format: functional
Pseudomonas aeruginosa [18] = test: Ratio of MIC for Pseudomonas aeruginosa PAO1 harboring siderophore receptor piuA and pfeA double mutant to MIC for wild type Pseudomonas aeruginosa PAO1 in medium containing low-Fe by CLSI broth microdilution method; format: functional; outline: as §1
Pseudomonas aeruginosa [19] = test: Ratio of MIC for Pseudomonas aeruginosa PAO1 harboring siderophore receptor piuA and fptA double mutant to MIC for wild type Pseudomonas aeruginosa PAO1 in medium containing aztreonam and low-Fe by CLSI broth microdilution method; format: functional
Escherichia coli [20] = test: Antibacterial activity against Escherichia coli EC-28 by CLSI broth microdilution method; format: functional
Pseudomonas aeruginosa [21] = test: Ratio of MIC for Pseudomonas aeruginosa PAO1 harboring siderophore receptor pfeA mutant to MIC for wild type Pseudomonas aeruginosa PAO1 in medium containing aztreonam and low-Fe by CLSI broth microdilution method; format: functional
Pseudomonas aeruginosa [22] = test: Ratio of MIC for Pseudomonas aeruginosa PAO1 harboring siderophore receptor piuA, pfeA and pirA mutant in MHB medium to MIC for harboring siderophore receptor piuA, pfeA and pirA mutant in medium containing low-Fe by CLSI broth microdilution method; format: functional
Pseudomonas aeruginosa [23] = test: Antibacterial activity against Pseudomonas aeruginosa PAO1 in medium containing aztreonam and low-Fe by CLSI broth microdilution method; format: functional
Pseudomonas aeruginosa [24] = test: Ratio of MIC for Pseudomonas aeruginosa PAO1 harboring siderophore receptor piuA and pfeA double mutant in MHB medium to MIC for Pseudomonas aeruginosa PAO1 harboring siderophore receptor piuA and pfeA double mutant in medium containing low-Fe by CLSI broth microdilution method; format: functional
Pseudomonas aeruginosa [25] = test: Antibacterial activity against Pseudomonas aeruginosa PAO1 harboring siderophore receptor piuA and fpvA double mutant in medium containing low-Fe by CLSI broth microdilution method; format: functional; outline: as §3
[26] = target: Penicillin-binding protein 1A (Pseudomonas aeruginosa PAO1, UniProt Q07806); test: Displacement of fluorescent Bocillin FL from N-terminal His tagged Pseudomonas aeruginosa PAO1 PBP1a (residues 36 to 822) expressed in Escherichia coli BL21 (Gold cells)
Pseudomonas aeruginosa [27] = test: Ratio of MIC for Pseudomonas aeruginosa PAO1 harboring siderophore receptor piuA mutant to MIC for wild type Pseudomonas aeruginosa PAO1 in medium containing low-Fe by CLSI broth microdilution method; format: functional; outline: as §1
Pseudomonas aeruginosa [28] = test: Ratio of MIC for Pseudomonas aeruginosa PAO1 harboring siderophore receptor fptA mutant to MIC for wild type Pseudomonas aeruginosa PAO1 in medium containing low-Fe by CLSI broth microdilution method; format: functional; outline: as §2
Pseudomonas aeruginosa [29] = test: Ratio of MIC for Pseudomonas aeruginosa PAO1 harboring siderophore receptor piuA and pirA double mutant to MIC for wild type Pseudomonas aeruginosa PAO1 in medium containing low-Fe by CLSI broth microdilution method; format: functional; outline: as §1

Chain of Penicillin-binding protein 1A (Q07806 whole entry, the tested form may be a part): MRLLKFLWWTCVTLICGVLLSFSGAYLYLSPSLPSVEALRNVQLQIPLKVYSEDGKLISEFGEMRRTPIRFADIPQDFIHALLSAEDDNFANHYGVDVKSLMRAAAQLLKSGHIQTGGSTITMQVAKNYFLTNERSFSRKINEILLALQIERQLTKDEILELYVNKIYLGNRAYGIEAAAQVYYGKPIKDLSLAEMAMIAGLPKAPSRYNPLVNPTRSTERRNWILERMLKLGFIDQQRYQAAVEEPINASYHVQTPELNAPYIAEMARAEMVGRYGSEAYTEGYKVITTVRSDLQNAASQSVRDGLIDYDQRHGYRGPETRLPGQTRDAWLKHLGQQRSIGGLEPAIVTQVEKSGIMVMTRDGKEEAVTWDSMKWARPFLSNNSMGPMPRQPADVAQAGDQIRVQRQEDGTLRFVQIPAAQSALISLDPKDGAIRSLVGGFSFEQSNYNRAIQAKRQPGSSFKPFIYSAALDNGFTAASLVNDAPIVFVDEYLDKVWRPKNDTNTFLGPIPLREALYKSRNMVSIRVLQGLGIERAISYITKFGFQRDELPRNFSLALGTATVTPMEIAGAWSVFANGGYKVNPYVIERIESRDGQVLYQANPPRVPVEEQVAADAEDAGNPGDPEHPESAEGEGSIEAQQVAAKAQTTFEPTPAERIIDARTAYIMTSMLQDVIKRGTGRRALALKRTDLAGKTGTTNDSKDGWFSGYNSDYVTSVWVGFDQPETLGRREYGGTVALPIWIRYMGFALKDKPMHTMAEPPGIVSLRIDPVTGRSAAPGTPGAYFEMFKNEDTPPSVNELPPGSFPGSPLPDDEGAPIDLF

CC(C)(O/N=C(\C(=O)N[C@H]1CON(C2(C(=O)O)C[C@H](N3C(=O)c4cc(O)c(O)cc4C3=O)C(=O)O2)C1=O)c1csc(N)n1)C(=O)O (stereo not given in full)
MIC (Pseudomonas aeruginosa [1]): 4 µg/mL (≈ 6.04 µM) | Ratio (Pseudomonas aeruginosa [2]): >=8 | MIC (Escherichia coli [3]): 0.03 µg/mL (≈ 0.0453 µM) | Ratio (Pseudomonas aeruginosa [4]): 1 | Ratio (Pseudomonas aeruginosa [5]): 1 | MIC (Escherichia coli [6]): 0.06 µg/mL (≈ 0.0906 µM) | MIC (Pseudomonas aeruginosa [7]): 0.25 µg/mL (≈ 0.377 µM) | Ratio (Pseudomonas aeruginosa [8]): 8 | Ratio (Pseudomonas aeruginosa [9]): 1 | MIC (Klebsiella pneumoniae): 0.5 µg/mL (≈ 0.755 µM) | Ratio (Pseudomonas aeruginosa [10]): 32 | Ratio (Pseudomonas aeruginosa [11]): 512 | MIC (Pseudomonas aeruginosa [12]): 16 µg/mL (≈ 24.1 µM) | MIC (Pseudomonas aeruginosa [13]): 4 µg/mL (≈ 6.04 µM) | Ratio (Pseudomonas aeruginosa [14]): 1 | MIC (Escherichia coli [15]): 0.015 µg/mL (≈ 0.0226 µM) | MIC (Escherichia coli [16]): 0.03 µg/mL (≈ 0.0453 µM) | MIC (Pseudomonas aeruginosa [17]): 4 µg/mL (≈ 6.04 µM) | Ratio (Pseudomonas aeruginosa [18]): >=4 | Ratio (Pseudomonas aeruginosa [19]): 1 | MIC (Escherichia coli [20]): 0.25 µg/mL (≈ 0.377 µM) | Ratio (Pseudomonas aeruginosa [21]): 1 | Ratio (Pseudomonas aeruginosa [22]): 64 | MIC (Pseudomonas aeruginosa [23]): 4 µg/mL (≈ 6.04 µM) | Ratio (Pseudomonas aeruginosa [24]): 64 | MIC (Pseudomonas aeruginosa [25]): 0.25 µg/mL (≈ 0.377 µM) | IC50 [26]: 30 nM | Ratio (Pseudomonas aeruginosa [27]): >=4 | Ratio (Pseudomonas aeruginosa [28]): >=2 | Ratio (Pseudomonas aeruginosa [29]): >=8
